Columns and labels:
Rat [1] = experiment: concentration in brain after dosing; conditions: 864 h; dosed: Perfluorodecanoic acid; 10 mg/kg; oral; Female; Harlan Sprague Dawley
Rat [2] = experiment: concentration in plasma after dosing; conditions: dosed: Perfluorodecanoic acid, 2 mg/kg, oral, Male, Harlan Sprague Dawley
Rat [3] = experiment: concentration in plasma after dosing; conditions: dosed: Perfluorodecanoic acid, 2 mg/kg, oral, Male, Harlan Sprague Dawley; remark: listed apart in the source
Rat [4] = experiment: concentration in plasma after dosing; conditions: dosed: Perfluorodecanoic acid, 2 mg/kg, iv, Male, F344
Rat [5] = experiment: concentration in plasma after dosing; conditions: 3 h; dosed: Di-n-butyl phthalate; 20 mg/kg; iv; Male; Sprague-Dawley
Rat [6] = experiment: concentration in plasma after dosing; conditions: 5 h; dosed: Di-n-butyl phthalate; 20 mg/kg; iv; Male; Sprague-Dawley
Rat [7] = experiment: concentration in plasma after dosing; conditions: 1 h; dosed: Di-n-butyl phthalate; 50 mg/kg; oral; Male; Sprague-Dawley
Rat [8] = experiment: concentration in plasma after dosing; conditions: dosed: dichloroacetic acid, 100 mg/kg, oral, Male, F344
Rat [9] = experiment: concentration in plasma after dosing; conditions: 20 min; dosed: dichloroacetic acid; 10 mg/kg; oral; Male; Harlan Sprague Dawley
human = experiment: concentration in plasma after dosing; negative times count back from the end of exposure; conditions: dosed: trichloroethylene, 100 ppm, inhalation, duration: 4 hr, person
In short: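 Concentration-versus-time or amount-versus-time points were compiled from published in vivo toxicokinetic studies and from two structured collections. The studies were found by PubMed searching, classifier screening and manual review. Points were mostly digitised from plot screenshots with WebPlotDigitizer, otherwise copied from tables, and kept in the reported units. Dose, route, subject details and medium were curated by hand from each paper, and sampling and analytical methods follow each source and were often unreported.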

Rat [10] = experiment: concentration in plasma after dosing; conditions: 10 min; dosed: dichloroacetic acid; 10 mg/kg; iv; Male; F344
Rat [11] = experiment: concentration in plasma after dosing; conditions: dosed: Wyeth-14643, 2.0 mg/kg, oral, Male, Sprague-Dawley
Rat [12] = experiment: concentration in liver after dosing; conditions: 3 h; dosed: Bis 2-Chloroethoxy Methane; 20 mg/kg; iv; Male; F344
Rat [13] = experiment: concentration in plasma after dosing; conditions: dosed: Bis 2-Chloroethoxy Methane, 40 mg/kg, iv, Male, Harlan Sprague Dawley
Rat [14] = experiment: concentration in liver after dosing; conditions: 10 min; dosed: Bis 2-Chloroethoxy Methane; 20 mg/kg; iv; Male; F344
Rat [15] = experiment: concentration in thymus after dosing; conditions: 20 min; dosed: Bis 2-Chloroethoxy Methane; 20 mg/kg; iv; Male; F344
Rat [16] = experiment: concentration in plasma after dosing; conditions: 2 h; dosed: Bis 2-Chloroethoxy Methane; 20 mg/kg; iv; Female; F344
Rat [17] = experiment: concentration in liver after dosing; conditions: 1 h; dosed: Bis 2-Chloroethoxy Methane; 20 mg/kg; iv; Female; F344
Rat [18] = experiment: concentration in thymus after dosing; conditions: 10 min; dosed: Bis 2-Chloroethoxy Methane; 20 mg/kg; iv; Female; F344
Rat [19] = experiment: concentration in thymus after dosing; conditions: 10 min; dosed: Bis 2-Chloroethoxy Methane; 20 mg/kg; iv; Female; F344; remark: listed apart in the source
Rat [20] = experiment: concentration in heart after dosing; conditions: 10 min; dosed: Bis 2-Chloroethoxy Methane; 20 mg/kg; iv; Female; F344
Rat [21] = experiment: concentration in thymus after dosing; conditions: 20 min; dosed: Bis 2-Chloroethoxy Methane; 20 mg/kg; iv; Female; F344
Rat [22] = experiment: concentration in thymus after dosing; conditions: 7 h; dosed: Bis 2-Chloroethoxy Methane; 20 mg/kg; iv; Male; F344
Rat [23] = experiment: concentration in thymus after dosing; conditions: 5 h; dosed: Bis 2-Chloroethoxy Methane; 20 mg/kg; iv; Female; F344
Rat [24] = experiment: concentration in plasma after dosing; conditions: 2 h; dosed: Bis 2-Chloroethoxy Methane; 40 mg/kg; iv; Male; Harlan Sprague Dawley
Rat [25] = experiment: concentration in plasma after dosing; conditions: dosed: Fluorotelomer alcohol 8+2, 12 mg/kg, oral, Male, Harlan Sprague Dawley
Rat [26] = experiment: concentration in kidney after dosing; conditions: 3 h; dosed: Fluorotelomer alcohol 8+2; 80 mg/kg; oral; Female; Harlan Sprague Dawley
Rat [27] = experiment: concentration in heart after dosing; conditions: 10 min; dosed: Thiodiglycolic Acid; 20 mg/kg; iv; Female; Harlan Sprague Dawley
Rat [28] = experiment: concentration in thymus after dosing; conditions: 6.667 h; dosed: Thiodiglycolic Acid; 20 mg/kg; iv; Female; Harlan Sprague Dawley
Rat [29] = experiment: concentration in heart after dosing; conditions: 4 h; dosed: Thiodiglycolic Acid; 20 mg/kg; iv; Female; Harlan Sprague Dawley
Rat [30] = experiment: concentration in liver after dosing; conditions: 40 min; dosed: Thiodiglycolic Acid; 20 mg/kg; iv; Female; Harlan Sprague Dawley
Rat [31] = experiment: concentration in liver after dosing; conditions: 10 h; dosed: Thiodiglycolic Acid; 20 mg/kg; iv; Male; F344
Rat [32] = experiment: concentration in plasma after dosing; conditions: 22 h; dosed: Primidone; 80 mg/kg; oral; Female; F344
Rat [33] = experiment: concentration in plasma after dosing; conditions: 30 h; dosed: Primidone; 130 mg/kg; oral; Male; F344

O=C(O)C(F)(F)C(F)(F)C(F)(F)C(F)(F)C(F)(F)C(F)(F)C(F)(F)C(F)(F)C(F)(F)F [Perfluorodecanoic acid]
concentration in brain (Rat [1]): 1220 ng/g | concentration in plasma (Rat [2]; 12 h): 7480 ng/mL | concentration in plasma (Rat [2]; 1200 h): 1470 ng/mL | concentration in plasma (Rat [3]; 0.5 h): 1690 ng/mL | concentration in plasma (Rat [3]; 24 h): 6460 ng/mL | concentration in plasma (Rat [3]; 1848 h): 968 ng/mL | concentration in plasma (Rat [4]; 1 h): 6890 ng/mL | concentration in plasma (Rat [4]; 528 h): 4990 ng/mL | concentration in plasma (Rat [4]; 3360 h): 662 ng/mL

CCCCOC(=O)c1ccccc1C(=O)O [Mono-n-butyl phthalate]
concentration in plasma (Rat [5]): 1.64 µg/mL | concentration in plasma (Rat [6]): 0.6 µg/mL | concentration in plasma (Rat [7]): 8.65 µg/mL

O=C(O)C(Cl)Cl [dichloroacetic acid]
concentration in plasma (Rat [8]; 0.25 h): 15.5 µg/mL | concentration in plasma (Rat [8]; 6 h): 29.5 µg/mL | concentration in plasma (Rat [9]): 0.291 µg/mL | concentration in plasma (human; 0 h): 8 ng/mL | concentration in plasma (human; 0.25 h): 5 ng/mL | concentration in plasma (human; 0.5 h): 5 ng/mL | concentration in plasma (human; 1.75 h): 4 ng/mL | concentration in plasma (human; 4 h): 5 ng/mL | concentration in plasma (human; 12 h): 5 ng/mL | concentration in plasma (human; -1 h, during exposure): 10 ng/mL | concentration in plasma (human; -2 h, during exposure): 4 ng/mL | concentration in plasma (Rat [10]): 8.11 µg/mL

Cc1cccc(Nc2cc(Cl)nc(SCC(=O)O)n2)c1C
concentration in plasma (Rat [11]; 0.5 h): 1.67 µg/mL | concentration in plasma (Rat [11]; 5 h): 0.507 µg/mL

ClCCOCOCCCl [Bis 2-Chloroethoxy Methane]
concentration in liver (Rat [12]): 104 ng/g | concentration in plasma (Rat [13]; 40 min): 8120 ng/mL | concentration in plasma (Rat [13]; 8 h): 22 ng/mL | concentration in liver (Rat [14]): 2500 ng/g | concentration in thymus (Rat [15]): 25400 ng/g | concentration in plasma (Rat [16]): 188 ng/mL | concentration in liver (Rat [17]): 610 ng/g | concentration in thymus (Rat [18]): 44200 ng/g | concentration in thymus (Rat [19]): 50600 ng/g | concentration in heart (Rat [20]): 11400 ng/g | concentration in thymus (Rat [21]): 16300 ng/g | concentration in thymus (Rat [22]): 15.2 ng/g | concentration in thymus (Rat [23]): 79.1 ng/g | concentration in plasma (Rat [24]): 840 ng/mL

OCCC(F)(F)C(F)(F)C(F)(F)C(F)(F)C(F)(F)C(F)(F)C(F)(F)C(F)(F)F [Fluorotelomer alcohol 8+2]
concentration in plasma (Rat [25]; 5 min): 2.04 ng/mL | concentration in plasma (Rat [25]; 3 h): 147 ng/mL | concentration in kidney (Rat [26]): 4360 ng/g

O=C(O)CSCC(=O)O [Thiodiglycolic Acid]
concentration in heart (Rat [27]): 8770 ng/g | concentration in thymus (Rat [28]): 391 ng/g | concentration in heart (Rat [29]): 620 ng/g | concentration in liver (Rat [30]): 10000 ng/g | concentration in liver (Rat [31]): 7350 ng/g

CCC1(c2ccccc2)C(=O)NC(=O)NC1=O [Phenobarbital]
concentration in plasma (Rat [32]): 1.71 µg/mL | concentration in plasma (Rat [33]): 1.78 µg/mL

Reference: EPA's CvTdb concentration-time database
